Consider 28 molecules from ChEMBL document CHEMBL5113423, “Discovery and preclinical profile of sudapyridine (WX-081), a novel anti-tuberculosis agent” (Bioorg Med Chem Lett, 2022).

Data set [1] in a line: Cytotoxicity against human HeLa cells. The data set is classed as toxicity, cell-based.
Data set [2] can be described thus: Cytotoxicity against African green monkey Vero cells. The following applies: chlorocebus sabaeus. The data set is classed as toxicity, cell-based.
The subject of data set [3] is Mycobacterium tuberculosis. Kind of data set: Antimycobacterial activity against Mycobacterium tuberculosis H37Rv assessed as mycobacterial growth inhibition by microplate alamar blue assay. The format is functional. In short, it runs like this: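 M. tuberculosis H37Rv under normoxic conditions, microplate alamar blue assay (MABA) following Cho et al. Read-out is MIC.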

In data set [4] the test system is Mycobacterium tuberculosis. Kind of data set: Antimycobacterial activity against Mycobacterium tuberculosis H37Rv assessed as mycobacterial growth inhibition by low oxygen recovery assay. The format is functional. In short, it runs like this:
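M. tuberculosis H37Rv under hypoxic conditions, low-oxygen recovery assay (LORA) following Cho et al. Read-out is MIC.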

For data set [5], the system named is Mycobacterium tuberculosis. Kind of data set: Antimycobacterial activity against drug-sensitive Mycobacterium tuberculosis assessed as mycobacterial growth inhibition. The data set is classed as functional.
Data set [6] has as its system Mycolicibacterium smegmatis. Kind of data set: Antimycobacterial activity against Mycobacterium smegmatis ATCC19420 assessed as mycobacterial growth inhibition. The format is functional.
In data set [7] the test system is Mycolicibacterium smegmatis. Kind of data set: Antimycobacterial activity against Mycobacterium smegmatis ATCC700084 assessed as mycobacterial growth inhibition. The data set is classed as functional.
Data set [8] has as its system Mycolicibacterium peregrinum. Kind of data set: Antimycobacterial activity against Mycobacterium peregrinum ATCC700686 assessed as mycobacterial growth inhibition. The format is functional.
The target in data set [9] is Voltage-gated inwardly rectifying potassium channel KCNH2 (Homo sapiens, UniProt Q12809). Kind of data set: Inhibition of human ERG. The data set is classed as toxicity.
Sequence of Voltage-gated inwardly rectifying potassium channel KCNH2 (Q12809 whole entry): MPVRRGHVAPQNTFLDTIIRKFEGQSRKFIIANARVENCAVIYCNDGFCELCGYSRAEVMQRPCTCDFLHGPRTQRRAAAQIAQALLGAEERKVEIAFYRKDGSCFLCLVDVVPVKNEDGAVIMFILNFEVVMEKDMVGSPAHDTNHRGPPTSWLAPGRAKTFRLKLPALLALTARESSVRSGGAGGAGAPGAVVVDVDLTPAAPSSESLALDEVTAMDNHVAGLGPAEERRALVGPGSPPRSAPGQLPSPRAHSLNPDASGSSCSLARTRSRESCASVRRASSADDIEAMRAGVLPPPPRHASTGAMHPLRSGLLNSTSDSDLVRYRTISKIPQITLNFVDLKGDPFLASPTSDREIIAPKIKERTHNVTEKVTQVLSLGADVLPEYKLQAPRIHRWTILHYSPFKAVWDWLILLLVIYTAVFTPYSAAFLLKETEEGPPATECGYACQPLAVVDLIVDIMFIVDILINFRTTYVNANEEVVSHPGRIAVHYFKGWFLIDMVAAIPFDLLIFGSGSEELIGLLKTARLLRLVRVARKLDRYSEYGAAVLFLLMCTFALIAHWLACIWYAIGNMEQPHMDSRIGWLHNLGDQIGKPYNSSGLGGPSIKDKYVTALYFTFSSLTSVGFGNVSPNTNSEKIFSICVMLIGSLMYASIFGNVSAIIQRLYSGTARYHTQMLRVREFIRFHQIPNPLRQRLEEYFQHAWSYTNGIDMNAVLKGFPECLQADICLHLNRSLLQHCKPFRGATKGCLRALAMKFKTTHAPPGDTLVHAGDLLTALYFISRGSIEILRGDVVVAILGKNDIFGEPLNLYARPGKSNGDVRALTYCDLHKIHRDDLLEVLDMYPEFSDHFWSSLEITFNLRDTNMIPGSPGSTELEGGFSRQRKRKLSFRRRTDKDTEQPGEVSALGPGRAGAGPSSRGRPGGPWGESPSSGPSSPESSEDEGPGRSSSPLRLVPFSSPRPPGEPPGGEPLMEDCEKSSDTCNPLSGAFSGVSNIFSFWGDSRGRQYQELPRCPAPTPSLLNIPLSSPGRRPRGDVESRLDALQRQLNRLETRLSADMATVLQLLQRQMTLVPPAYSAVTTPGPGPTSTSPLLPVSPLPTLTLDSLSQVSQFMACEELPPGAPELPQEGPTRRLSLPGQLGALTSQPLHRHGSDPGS
Data set [10] has as its target Voltage-dependent L-type calcium channel subunit alpha-1C (Homo sapiens, UniProt Q13936). Kind of data set: Inhibition of human Cav1.2.
The target of data set [11] is Sodium channel protein type 5 subunit alpha (Homo sapiens, UniProt Q14524). Kind of data set: Inhibition of Nav1.5 (unknown origin).
Sequence of Sodium channel protein type 5 subunit alpha (Q14524 whole entry): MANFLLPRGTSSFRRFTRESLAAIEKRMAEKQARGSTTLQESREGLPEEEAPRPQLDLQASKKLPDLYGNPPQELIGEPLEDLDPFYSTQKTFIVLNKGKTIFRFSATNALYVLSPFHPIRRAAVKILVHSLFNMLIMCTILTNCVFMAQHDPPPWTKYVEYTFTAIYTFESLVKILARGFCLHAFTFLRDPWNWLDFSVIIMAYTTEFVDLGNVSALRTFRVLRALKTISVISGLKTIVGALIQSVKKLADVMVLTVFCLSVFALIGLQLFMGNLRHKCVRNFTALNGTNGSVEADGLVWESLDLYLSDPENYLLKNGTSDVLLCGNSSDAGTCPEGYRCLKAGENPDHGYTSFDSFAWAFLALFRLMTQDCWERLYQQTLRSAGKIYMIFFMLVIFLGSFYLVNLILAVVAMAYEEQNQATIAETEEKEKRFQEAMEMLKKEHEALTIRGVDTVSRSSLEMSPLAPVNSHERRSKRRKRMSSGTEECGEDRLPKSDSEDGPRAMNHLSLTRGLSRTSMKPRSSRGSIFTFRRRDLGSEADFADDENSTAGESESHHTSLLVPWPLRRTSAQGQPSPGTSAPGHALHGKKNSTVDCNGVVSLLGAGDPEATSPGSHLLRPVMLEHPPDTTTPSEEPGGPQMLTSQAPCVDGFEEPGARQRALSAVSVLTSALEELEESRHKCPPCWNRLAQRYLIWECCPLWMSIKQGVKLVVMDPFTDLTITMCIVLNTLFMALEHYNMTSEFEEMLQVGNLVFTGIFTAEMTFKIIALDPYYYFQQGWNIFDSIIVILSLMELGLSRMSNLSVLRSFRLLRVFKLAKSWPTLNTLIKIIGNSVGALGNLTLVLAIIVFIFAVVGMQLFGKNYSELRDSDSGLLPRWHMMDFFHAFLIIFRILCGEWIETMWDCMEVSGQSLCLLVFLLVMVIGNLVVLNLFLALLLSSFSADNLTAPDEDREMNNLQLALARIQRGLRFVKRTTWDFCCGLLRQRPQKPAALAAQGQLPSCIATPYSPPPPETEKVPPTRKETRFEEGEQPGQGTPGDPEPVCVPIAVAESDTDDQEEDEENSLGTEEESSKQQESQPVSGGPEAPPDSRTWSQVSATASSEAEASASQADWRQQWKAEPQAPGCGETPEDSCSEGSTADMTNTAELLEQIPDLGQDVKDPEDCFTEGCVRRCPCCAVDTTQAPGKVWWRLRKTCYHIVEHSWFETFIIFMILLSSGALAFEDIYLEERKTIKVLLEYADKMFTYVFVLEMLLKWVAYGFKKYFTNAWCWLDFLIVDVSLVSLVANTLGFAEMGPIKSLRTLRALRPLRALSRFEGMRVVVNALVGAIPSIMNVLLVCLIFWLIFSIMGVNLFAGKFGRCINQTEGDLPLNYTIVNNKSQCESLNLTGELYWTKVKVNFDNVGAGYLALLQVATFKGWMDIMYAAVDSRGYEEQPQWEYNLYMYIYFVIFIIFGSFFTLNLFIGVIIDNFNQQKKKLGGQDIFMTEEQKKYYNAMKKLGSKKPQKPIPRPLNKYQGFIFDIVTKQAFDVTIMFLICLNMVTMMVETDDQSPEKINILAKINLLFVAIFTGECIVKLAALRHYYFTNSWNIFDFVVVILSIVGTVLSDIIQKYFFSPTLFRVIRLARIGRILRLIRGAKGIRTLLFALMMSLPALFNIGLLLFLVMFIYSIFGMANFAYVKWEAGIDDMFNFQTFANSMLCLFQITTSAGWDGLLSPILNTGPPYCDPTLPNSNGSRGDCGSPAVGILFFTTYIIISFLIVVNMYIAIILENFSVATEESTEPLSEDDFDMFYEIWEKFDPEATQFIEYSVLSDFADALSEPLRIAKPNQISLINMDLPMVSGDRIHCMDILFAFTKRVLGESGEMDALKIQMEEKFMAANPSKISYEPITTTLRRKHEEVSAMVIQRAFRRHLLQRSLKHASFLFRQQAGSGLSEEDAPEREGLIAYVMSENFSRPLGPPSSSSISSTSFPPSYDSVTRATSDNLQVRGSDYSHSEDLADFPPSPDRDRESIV
The test system of another data set is Cardiac Purkinje fiber. Kind of data set: Effect on rabbit Purkinje fiber assessed as change in concentration of maximum upstroke velocity. The data set is classed as functional, Oryctolagus cuniculus.

One may read the CC50 as the concentration that lowers cell viability or growth by half. The term MIC denotes the lowest concentration found to suppress growth. The MIC50 is the lowest concentration that inhibits either 50% of growth or 50% of the strains tested, depending on the study. Broadly, the MIC90 is the lowest concentration that inhibits either 90% of growth or 90% of the strains tested, depending on the study. What is called IC50 is the point on the concentration scale where inhibition reaches its midpoint.

In brackets after ≈: the same amount, converted by molar mass.

As for `COc1nc(-c2ccsc2)ccc1[C@@H](c1ccccc1)[C@@](O)(CCN(C)C)c1cccc2ccccc12`, the CC50 is greater than 64 µg/mL in data set [1] and 24.4 µg/mL (≈ 48 µM) in data set [2].

For `COc1nc(-c2ccncc2)ccc1[C@@H](c1ccccc1)[C@@](O)(CCN(C)C)c1cccc2ccccc12`, the MIC in data set [3] is 0.7 µg/mL (≈ 1.39 µM). In addition, the CC50 in data set [1] was 9.6 µg/mL (≈ 19.1 µM); in data set [2] it was greater than 50 µg/mL.

Regarding `COc1ncc(-c2ccccc2)cc1[C@@H](c1ccccc1)[C@@](O)(CCN(C)C)c1cc(F)ccc1F`, the MIC in data set [3] and in data set [4] was 0.7 µg/mL (≈ 1.43 µM) throughout. This molecule came in with a CC50 in data set [2] greater than 50 µg/mL.

For the molecule `NNC(=O)c1ccncc1` [ISONIAZID], in data set [5], the MIC50 was found to be 0.024 µg/mL (≈ 0.175 µM) and the MIC90 stood at 0.032 µg/mL (≈ 0.233 µM).

Consider `COc1nc(-c2ccc(F)cc2)ccc1[C@@H](c1ccccc1)[C@@](O)(CCN(C)C)c1cccc2ccccc12`, for which the MIC in data set [3] was found to be 0.34 µg/mL (≈ 0.653 µM); in [4], 0.71 µg/mL (≈ 1.36 µM). In addition, the values for the CC50 in data set [1] and in data set [2] were greater than 64 µg/mL and greater than 50 µg/mL, respectively.

Turning to `COc1ncc(-c2ccccc2)cc1[C@@H](c1ccccc1)[C@@](O)(CCN(C)C)c1ccccc1`, the MIC in data set [3] is 1.5 µg/mL (≈ 3.31 µM); in [4] it was 1.2 µg/mL (≈ 2.65 µM). For the same molecule, the CC50 in data set [1] is 11.9 µg/mL (≈ 26.3 µM); in data set [2] it was greater than 50 µg/mL.

`COc1ncc(-c2ccccc2)cc1[C@@H](c1ccccc1)[C@@](O)(CCN(C)C)c1cccc2ccccc12`: the MIC stood at 0.0312 µg/mL (≈ 0.0622 µM) in [6]; 0.0625 µg/mL (≈ 0.124 µM) in data set [7]; 0.0625 µg/mL (≈ 0.124 µM) in data set [8]; 1.1 µg/mL (≈ 2.19 µM) in data set [3]; 0.7 µg/mL (≈ 1.39 µM) in data set [4]. Besides, the half-maximal cytotoxic concentration (CC50) in data set [1] is 30.4 µg/mL (≈ 60.5 µM); in data set [2], greater than 50 µg/mL.

Turning to `NC[C@H]1O[C@H](O[C@H]2[C@H](O)[C@@H](O[C@H]3O[C@H](CO)[C@@H](O)[C@H](N)[C@H]3O)[C@H](N)C[C@@H]2N)[C@H](O)[C@@H](O)[C@@H]1O` [KANAMYCIN], in data set [5], the MIC50 worked out at 1.22 µg/mL (≈ 2.52 µM) and the MIC90 was 1.91 µg/mL (≈ 3.94 µM).

On to `COc1ncc(-c2ccccc2)cc1[C@@H](c1ccccc1)[C@@](O)(CCN(C)C)c1cccc(F)c1F`, for which the figures for the minimum inhibitory concentration (MIC) in data set [3] and in [4] were 0.6 µg/mL (≈ 1.23 µM) and 0.5 µg/mL (≈ 1.02 µM), respectively. Moreover, the results for the CC50 in data set [1] and in [2] were 28.1 µg/mL (≈ 57.5 µM) and greater than 50 µg/mL, respectively.

Take `COc1ncc(-c2ccccc2)cc1[C@@H](c1ccccc1)[C@@](O)(CCN(C)C)c1cc(F)cc(F)c1`: the MIC in data set [3] stood at 0.7 µg/mL (≈ 1.43 µM); in data set [4] it was 0.4 µg/mL (≈ 0.819 µM). Besides, the CC50 in data set [1] is 28.8 µg/mL (≈ 58.9 µM); in [2], greater than 50 µg/mL.

As to `COc1nc(-c2cccc(F)c2)ccc1[C@@H](c1ccccc1)[C@@](O)(CCN(C)C)c1cccc2ccccc12`, the results for the minimal inhibitory concentration (MIC) in [3] and in data set [4] were 0.48 µg/mL (≈ 0.922 µM) and 1.18 µg/mL (≈ 2.27 µM), respectively. Further, the CC50 in [1] is 62.8 µg/mL (≈ 121 µM); in [2] it was greater than 50 µg/mL.

Regarding `CNCC[C@@](O)(c1cccc2ccccc12)[C@H](c1ccccc1)c1ccc(-c2ccc(Cl)cc2)nc1OC`, the values for the IC50 in data set [9], in data set [10] and in [11] were 1.89 µM, greater than 3 µM and greater than 10 µM, respectively. The Activity in the data set on Cardiac Purkinje fiber is greater than 3 µM.

In the case of `COc1ccc(-c2ccc([C@@H](c3ccccc3)[C@@](O)(CCN(C)C)c3cccc4ccccc34)c(OC)n2)cc1`, the values for the MIC in data set [3] and in [4] were 0.33 µg/mL (≈ 0.62 µM) and 0.19 µg/mL (≈ 0.357 µM), respectively. Moreover, the CC50 is greater than 64 µg/mL in data set [1] and greater than 50 µg/mL in [2].

Turning to `CNCC[C@@](O)(c1cccc2ccccc12)[C@H](c1ccccc1)c1cc2cc(Br)ccc2nc1OC`, the IC50 in data set [9] is 1.73 µM; in [10], 0.75 µM; in data set [11], greater than 10 µM. The Activity in the data set with Cardiac Purkinje fiber was found to be 0.3 µM.

On to `COc1nc(-c2ccc(C#N)cc2)ccc1[C@@H](c1ccccc1)[C@@](O)(CCN(C)C)c1cccc2ccccc12`, for which the MIC was 0.44 µg/mL (≈ 0.834 µM) in [3] and 0.77 µg/mL (≈ 1.46 µM) in [4]. Besides, the CC50 was greater than 64 µg/mL in data set [1] and greater than 50 µg/mL in data set [2].

As to `COc1nc(-c2ccccc2)ccc1[C@@H](c1ccccc1)[C@@](O)(CCN(C)C)c1cccc2ccccc12`, the MIC in data set [6] was determined as 1 µg/mL (≈ 1.99 µM); in data set [7], 1 µg/mL (≈ 1.99 µM); in [8], 0.5 µg/mL (≈ 0.995 µM).

With `COc1nc(C2CCCCC2)ccc1[C@@H](c1ccccc1)[C@@](O)(CCN(C)C)c1cccc2ccccc12`, the minimum inhibitory concentration (MIC) in [4] was 1.8 µg/mL (≈ 3.54 µM). The CC50 worked out at 57.7 µg/mL (≈ 113 µM) in data set [1] and 32.3 µg/mL (≈ 63.5 µM) in data set [2].

With `COc1nc(-c2cnsc2)ccc1[C@@H](c1ccccc1)[C@@](O)(CCN(C)C)c1cccc2ccccc12`, the MIC in data set [3] was found to be 1.9 µg/mL (≈ 3.73 µM); in [4] it was 3.9 µg/mL (≈ 7.65 µM). The CC50 in data set [1] was found to be 28.8 µg/mL (≈ 56.5 µM); in data set [2], 26.3 µg/mL (≈ 51.6 µM).

For `COc1nc(-c2ccc(Br)cc2)ccc1[C@@H](c1ccccc1)[C@@](O)(CCN(C)C)c1cccc2ccccc12`, the MIC in data set [3] and in data set [4] was 0.22 µg/mL (≈ 0.378 µM) throughout. For the same molecule, the CC50 in data set [1] is greater than 64 µg/mL; in [2], greater than 50 µg/mL.

Turning to `COc1nc(C(C)(C)C)ccc1[C@@H](c1ccccc1)[C@@](O)(CCN(C)C)c1cccc2ccccc12`, the MIC in [3] is 1.3 µg/mL (≈ 2.69 µM); in [4] it was 2.7 µg/mL (≈ 5.59 µM). The CC50 in data set [1] is greater than 64 µg/mL; in data set [2], 27.6 µg/mL (≈ 57.2 µM).

Consider `COc1nc(-c2ccccc2Cl)ccc1[C@@H](c1ccccc1)[C@@](O)(CCN(C)C)c1cccc2ccccc12`, for which the figures for the MIC in [3] and in [4] were 1.17 µg/mL (≈ 2.18 µM) and 3.03 µg/mL (≈ 5.64 µM), respectively. In addition, the CC50 in [1] was greater than 64 µg/mL; in data set [2] it was greater than 50 µg/mL.

On to `COc1nc(-c2ccc(C(F)(F)F)cc2)ccc1[C@@H](c1ccccc1)[C@@](O)(CCN(C)C)c1cccc2ccccc12`, for which the MIC is 0.96 µg/mL (≈ 1.68 µM) in data set [3] and 0.63 µg/mL (≈ 1.1 µM) in data set [4]. Further, the 50% cytotoxic concentration (CC50) is greater than 64 µg/mL in [1] and greater than 50 µg/mL in [2].

With `CO[C@H]1/C=C/O[C@@]2(C)Oc3c(C)c(O)c4c(O)c(c(/C=N/N5CCN(C)CC5)c(O)c4c3C2=O)NC(=O)/C(C)=C\C=C\[C@H](C)[C@H](O)[C@@H](C)[C@@H](O)[C@@H](C)[C@H](OC(C)=O)[C@@H]1C` [RIFAMPIN], in [5], the MIC50 stood at 0.035 µg/mL (≈ 0.0425 µM) and the MIC90 came to 0.057 µg/mL (≈ 0.0693 µM).

As to `COc1nc(-c2cccc(Cl)c2)ccc1[C@@H](c1ccccc1)[C@@](O)(CCN(C)C)c1cccc2ccccc12`, the values for the MIC in [3] and in data set [4] were 2.73 µg/mL (≈ 5.08 µM) and 1.36 µg/mL (≈ 2.53 µM), respectively. In [2], the CC50 was greater than 50 µg/mL.

Take `COc1nc(-c2ccc(Cl)c(F)c2)ccc1[C@@H](c1ccccc1)[C@@](O)(CCN(C)C)c1cccc2ccccc12`: the MIC was 0.19 µg/mL (≈ 0.342 µM) in [3] and 0.52 µg/mL (≈ 0.937 µM) in data set [4]. Besides, the CC50 in data set [1] was greater than 64 µg/mL; in data set [2], greater than 50 µg/mL.

`COc1nc(-c2ccccc2F)ccc1[C@@H](c1ccccc1)[C@@](O)(CCN(C)C)c1cccc2ccccc12`: the MIC in data set [3] is 1.41 µg/mL (≈ 2.71 µM); in data set [4], 0.57 µg/mL (≈ 1.09 µM). The molecule also returned a CC50 in data set [2] greater than 50 µg/mL.

In the case of `COc1nc(C2CCOCC2)ccc1[C@@H](c1ccccc1)[C@@](O)(CCN(C)C)c1cccc2ccccc12`, the values for the MIC in [3] and in data set [4] were 1.3 µg/mL (≈ 2.55 µM) and 2.7 µg/mL (≈ 5.29 µM), respectively. Besides, the CC50 in data set [1] was 22.5 µg/mL (≈ 44.1 µM); in data set [2], greater than 50 µg/mL.

With `COc1nc(-c2ccc(OC(F)(F)F)cc2)ccc1[C@@H](c1ccccc1)[C@@](O)(CCN(C)C)c1cccc2ccccc12`, the minimal inhibitory concentration (MIC) in data set [3] amounted to 0.03 µg/mL (≈ 0.0511 µM); in [4], 0.61 µg/mL (≈ 1.04 µM). Further, the CC50 is greater than 64 µg/mL in data set [1] and greater than 50 µg/mL in data set [2].
